Experimental data: ChEMBL document CHEMBL1137377, “Evaluation of azasterols as anti-parasitics” (J Med Chem, 2006)

Columns and labels:
Leishmania donovani = experiment: Antileishmanial activity against Leishmania donovani amastigotes in CD1 mouse macrophage; assay type: functional, organism-based; details: for EC50: read-out: ED50 (the source's name)
Outline: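 Peritoneal macrophages from starch-induced CD1 mice, kept 24 h in RPMI1640 + 10% HIFCS at 37 °C, 5% CO2. Infected with L. donovani MHOM/ET/67/L82 amastigotes from hamster spleen at 5 parasites:1 macrophage. After 24 h, drug exposure for 5 days, overlay replaced day 3. Top concentration 30 µg/mL, quadruplicate. Slides methanol-fixed, Giemsa-stained, counted microscopically. ED50 by curve fitting.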

Trypanosoma cruzi = experiment: Antitrypanosomal activity against Trypanosoma cruzi trypomastigotes in CD1 mouse macrophage; assay type: functional; details: read-out: ED50 (the source's name)
Outline: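 Starch-induced CD1 peritoneal macrophages plated at 4 × 10^5/mL, infected after 24 h with T. cruzi Tulahuan LAC-Z trypomastigotes. 24 h later, drug exposure for 3 days. ED50 by curve fitting.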

KB = experiment: Cytotoxicity against KB cell line; assay type: functional; details: Homo sapiens, read-out: TD50 (the source's name)
Plasmodium falciparum = experiment: Antimalarial activity against Plasmodium falciparum 3D7; assay type: functional, organism-based
Outline: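 Synchronized ring-stage 3D7 culture at 1% parasitemia in RPMI 1640, 5% hematocrit, 37 °C, 5% CO2. Top final drug concentration 30 µg/mL. After 24 h, (3H)-hypoxanthine added (0.2 µCi/well), then 48 h further incubation. Plates freeze/thawed and harvested, and hypoxanthine uptake counted. ED50 by curve fitting.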

[1] = test system: Trypanosoma brucei rhodesiense; experiment: Antitrypanosomal activity against Trypanosoma brucei rhodesiense trypomastigotes; assay type: functional; details: read-out: ED50 (the source's name)
Outline: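 Bloodstream-form STIB900 trypomastigotes grown in HMI-18 + 15% HIFCS at 37 °C, 5% CO2. Seeded at 2 × 10^5/mL onto drug dilutions (top 30 µg/mL) for 72 h. Alamar Blue read 5-6 h later by fluorescence (ex/em 530/585 nm). ED50 by curve fitting.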

[2] = read-out: ED50 (the source's name)

Compound	EC50 (Leishmania donovani) [µM]	EC50 (Trypanosoma cruzi) [µM]	EC50 (Plasmodium falciparum; [2]) [µM]	EC50 [1] [µM]	EC50 (Plasmodium falciparum; read-out: EC50) [µM]	CC50 (KB) [µM]	ED50 (Leishmania donovani) [µM]
C[C@H](CNCCCCC(=O)O)[C@H]1CC[C@H]2C3CC=C4C[C@@H](O)CC[C@]4(C)[C@H]3CC[C@]12C (stereo not given in full)	> 70	66.2	> 70	30.1	–	> 695	–
C[C@H](CNCCCC(=O)O)[C@H]1CC[C@H]2C3CC=C4C[C@@H](O)CC[C@]4(C)[C@H]3CC[C@]12C (stereo not given in full)	> 72	47.3	56.5	14.4	–	451	–
pentostam	–	–	–	–	–	–	> 10
CC(=O)O[C@H]1CC[C@@]2(C)C(=CCC3[C@@H]4CC[C@H]([C@H](C)CNCCCCCCCC(=O)O)[C@@]4(C)CC[C@@H]32)C1 (stereo not given in full)	–	21	> 58	9.11	–	59	–
C[C@H](C(=O)NCCCCCCCC(=O)O)[C@H]1CC[C@H]2C3CC=C4C[C@@H](O)CC[C@]4(C)[C@H]3CC[C@]12C (stereo not given in full)	25.8	6.5	> 62	0.431	–	377	–
C[C@H](CNCCCCCCC(=O)O)[C@H]1CC[C@H]2C3CC=C4C[C@@H](O)CC[C@]4(C)[C@H]3CC[C@]12C (stereo not given in full)	> 65	44.9	> 65	47.6	–	72	–
COC(=O)CCCCCCCNC[C@@H](C)[C@H]1CC[C@H]2C3CC=C4C[C@@H](OC(C)=O)CC[C@]4(C)[C@H]3CC[C@]12C (stereo not given in full)	14.8	28.7	2.64	0.098	–	10	–
CC(=O)O[C@H]1CC[C@@]2(C)C(=CCC3[C@@H]4CC[C@H]([C@H](C)C(=O)NCCCC[C@H](NC(=O)OCc5ccccc5)C(=O)OCc5ccccc5)[C@@]4(C)CC[C@@H]32)C1 (stereo not given in full)	> 40	> 24	3.4	0.01	–	> 400	–
C[C@H](CNCCCCCC(=O)O)[C@H]1CC[C@H]2C3CC=C4C[C@@H](O)CC[C@]4(C)[C@H]3CC[C@]12C (stereo not given in full)	54.5	56.3	> 67	> 67	–	> 673	–
CCN(CC)CCCC(C)Nc1ccnc2cc(Cl)ccc12 (stereo not given) [CHLOROQUINE]	–	–	0.003	–	–	–	–
C[C@]12CC[C@H](O)C[C@@H]1CC[C@@H]1[C@@H]2CC[C@@]2(C)[C@H]1CC[C@@H]2[C@@](C)(O)C1CCCCN1 (stereo not given in full)	8.9	7.4	–	3.3	–	11.9	–
COC(=O)[C@@H](N)CCCCNC(=O)[C@@H](C)[C@H]1CC[C@H]2C3CC=C4C[C@@H](O)CC[C@]4(C)[C@H]3CC[C@]12C (stereo not given in full)	25	11.2	–	0.55	–	42	–
C[C@H](CNCC(=O)O)[C@H]1CC[C@H]2C3CC=C4C[C@@H](O)CC[C@]4(C)[C@H]3CC[C@]12C (stereo not given in full)	> 77	> 77	> 77	> 77	–	> 770	–
C[C@H](CNCCCCCCCC(=O)O)[C@H]1CC[C@H]2C3CC=C4C[C@@H](O)CC[C@]4(C)[C@H]3CC[C@]12C (stereo not given in full)	26.4	38.4	> 63	10.6	–	> 633	–
N=C(N)c1ccc(OCCCCCOc2ccc(C(=N)N)cc2)cc1 [PENTAMIDINE]	–	–	–	0.001	–	–	–
C[C@H](CNCCC[C@H](NC(=O)OCc1ccccc1)C(=O)O)[C@H]1CC[C@H]2C3CC=C4C[C@@H](O)CC[C@]4(C)[C@H]3CC[C@]12C (stereo not given in full)	–	> 52	51	> 52	–	417	–

Now from value to compound, other results behind:

EC50 (Leishmania donovani) [µM]	EC50 (Trypanosoma cruzi) [µM]	EC50 (Plasmodium falciparum; [2]) [µM]	EC50 [1] [µM]	EC50 (Plasmodium falciparum; read-out: EC50) [µM]	Compound	CC50 (KB) [µM]	ED50 (Leishmania donovani) [µM]
9.5	53.5	3.49	0.025	–	COC(=O)CCCCCCNC[C@@H](C)[C@H]1CC[C@H]2C3CC=C4C[C@@H](OC(C)=O)CC[C@]4(C)[C@H]3CC[C@]12C (stereo not given in full)	11.2	–
29.2	39.8	–	49.8	45.6	C[C@H](C(=O)NCCCC(=O)O)[C@H]1CC[C@H]2C3CC=C4C[C@@H](O)CC[C@]4(C)[C@H]3CC[C@]12C (stereo not given in full)	616	–
> 48	18.5	–	17.4	–	CC(=O)O[C@H]1CC[C@@]2(C)C(=CCC3[C@@H]4CC[C@H]([C@H](C)CNCCC[C@H](NC(=O)OCc5ccccc5)C(=O)O)[C@@]4(C)CC[C@@H]32)C1 (stereo not given in full)	–	–
> 65	> 65	–	2.38	–	C[C@H](C(=O)NCCC[C@H](N)C(=O)O)[C@H]1CC[C@H]2C3CC=C4C[C@@H](O)CC[C@]4(C)[C@H]3CC[C@]12C (stereo not given in full)	651	–
> 67	32.9	> 67	7.85	–	C[C@H](C(=O)NCCCCC(=O)O)[C@H]1CC[C@H]2C3CC=C4C[C@@H](O)CC[C@]4(C)[C@H]3CC[C@]12C (stereo not given in full)	561	–
> 54	4.64	–	> 54	–	CC(=O)O[C@H]1CC[C@@]2(C)C(=CCC3[C@@H]4CC[C@H]([C@H](C)CNC[C@H](NC(=O)OC(C)(C)C)C(=O)O)[C@@]4(C)CC[C@@H]32)C1 (stereo not given in full)	–	–
–	5.61	> 67.3	7.85	–	COC(=O)CNC[C@@H](C)[C@H]1CC[C@H]2C3CC=C4C[C@@H](OC(C)=O)CC[C@]4(C)[C@H]3CC[C@]12C (stereo not given in full)	94.5	–
> 53	13.2	–	> 52	–	CC(=O)O[C@H]1CC[C@@]2(C)C(=CCC3[C@@H]4CC[C@H]([C@H](C)CNCC[C@H](NC(=O)OC(C)(C)C)C(=O)O)[C@@]4(C)CC[C@@H]32)C1 (stereo not given in full)	–	–
> 65	12.6	> 65	54.6	–	CC(=O)O[C@H]1CC[C@@]2(C)C(=CCC3[C@@H]4CC[C@H]([C@H](C)CNCCCC(=O)O)[C@@]4(C)CC[C@@H]32)C1 (stereo not given in full)	505	–
21.9	20.5	7.37	0.033	–	COC(=O)CCCCCNC[C@@H](C)[C@H]1CC[C@H]2C3CC=C4C[C@@H](OC(C)=O)CC[C@]4(C)[C@H]3CC[C@]12C (stereo not given in full)	15.6	–
3.19	24.7	15.4	0.012	–	COC(=O)CCCNC[C@@H](C)[C@H]1CC[C@H]2C3CC=C4C[C@@H](OC(C)=O)CC[C@]4(C)[C@H]3CC[C@]12C (stereo not given in full)	19.2	–
> 50	> 50	–	1.33	–	C[C@H](C(=O)NCCC[C@H](NC(=O)OCc1ccccc1)C(=O)O)[C@H]1CC[C@H]2C3CC=C4C[C@@H](O)CC[C@]4(C)[C@H]3CC[C@]12C (stereo not given in full)	32	–
–	> 58	5.76	> 58	–	C[C@H](CNC[C@H](NC(=O)OC(C)(C)C)C(=O)O)[C@H]1CC[C@H]2C3CC=C4C[C@@H](O)CC[C@]4(C)[C@H]3CC[C@]12C (stereo not given in full)	86.1	–
> 51	26.8	–	17.5	–	CC(=O)O[C@H]1CC[C@@]2(C)C(=CCC3[C@@H]4CC[C@H]([C@H](C)C(=O)NCC[C@H](NC(=O)OC(C)(C)C)C(=O)O)[C@@]4(C)CC[C@@H]32)C1 (stereo not given in full)	–	–
–	> 74	> 74	> 74	–	C[C@H](C(=O)NCC(=O)O)[C@H]1CC[C@H]2C3CC=C4C[C@@H](O)CC[C@]4(C)[C@H]3CC[C@]12C (stereo not given in full)	> 743	–
> 62	> 62	> 62	55.2	–	CC(=O)O[C@H]1CC[C@@]2(C)C(=CCC3[C@@H]4CC[C@H]([C@H](C)CNCCCCCC(=O)O)[C@@]4(C)CC[C@@H]32)C1 (stereo not given in full)	433	–
> 49	> 49	–	1.8	–	C[C@H](C(=O)NCCCC[C@H](NC(=O)OCc1ccccc1)C(=O)O)[C@H]1CC[C@H]2C3CC=C4C[C@@H](O)CC[C@]4(C)[C@H]3CC[C@]12C (stereo not given in full)	276	–
> 52	8.7	–	2.68	–	CC(=O)O[C@H]1CC[C@@]2(C)C(=CCC3[C@@H]4CC[C@H]([C@H](C)C(=O)NC[C@H](NC(=O)OC(C)(C)C)C(=O)O)[C@@]4(C)CC[C@@H]32)C1 (stereo not given in full)	–	–
> 55	11.2	–	> 55	–	C[C@H](C(=O)NCC[C@H](NC(=O)OC(C)(C)C)C(=O)O)[C@H]1CC[C@H]2C3CC=C4C[C@@H](O)CC[C@]4(C)[C@H]3CC[C@]12C (stereo not given in full)	1270	–
–	> 72	> 72	> 72	–	C[C@H](C(=O)NCCC(=O)O)[C@H]1CC[C@H]2C3CC=C4C[C@@H](O)CC[C@]4(C)[C@H]3CC[C@]12C (stereo not given in full)	615	–
> 56	> 56	–	34.3	–	C[C@H](C(=O)NC[C@H](NC(=O)OC(C)(C)C)C(=O)O)[C@H]1CC[C@H]2C3CC=C4C[C@@H](O)CC[C@]4(C)[C@H]3CC[C@]12C (stereo not given in full)	109	–
